Activity calls are given as the source filed them. The calls are words filed in the database; no cut-off is given here.

These results are taken from ChEMBL document CHEMBL4406794, “N-(7-Cyano-6-(4-fluoro-3-(2-(3-(trifluoromethyl)phenyl)acetamido)phenoxy)benzo[d]thiazol-2-yl)cyclopropanecarboxamide (TAK-632) Analogues as Novel Necroptosis Inhibitors by Targeting Receptor-Interacting Protein Kinase 3 (RIPK3): Synthesis, Structure-Activity Relationships, and in Vivo Efficacy” (J Med Chem, 2019).

In series [1] the test system is Mus musculus. As to the kind of experiment: Protection against TNFalpha/Z-VAD-fmk-induced C57BL/6J mouse model of systemic inflammatory response syndrome assessed as increase in body temperature at 5 to 50 mg/kg, po administered via gavage 2 hrs prior to Z-VAD-fmk addition for 15 mins followed by TNFalpha stimulation for 1 hr and subsequent Z-VAD-fmk addition meaured up to 50 hrs post TNFalpha stimulation by electric thermometer. In kind it is functional, organism-based. The essentials: (§1)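 Female C57BL/6 mice, fasted overnight, n=10 per group. Compound given by oral gavage at 5, 25 or 50 mg/kg 2 h before TNF. z-VAD-fmk 180 µg i.p., then 15 min later mTNF-α 400 µg/kg i.v. in endotoxin-free PBS, then a further 70 µg z-VAD-fmk i.p. 1 h later. Body temperature and survival followed, compared with vehicle by one-way ANOVA.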

In series [2] the target is T1, Receptor-interacting serine/threonine-protein kinase 1 (Homo sapiens, UniProt Q13546).
T1 sequence (Q13546 whole entry): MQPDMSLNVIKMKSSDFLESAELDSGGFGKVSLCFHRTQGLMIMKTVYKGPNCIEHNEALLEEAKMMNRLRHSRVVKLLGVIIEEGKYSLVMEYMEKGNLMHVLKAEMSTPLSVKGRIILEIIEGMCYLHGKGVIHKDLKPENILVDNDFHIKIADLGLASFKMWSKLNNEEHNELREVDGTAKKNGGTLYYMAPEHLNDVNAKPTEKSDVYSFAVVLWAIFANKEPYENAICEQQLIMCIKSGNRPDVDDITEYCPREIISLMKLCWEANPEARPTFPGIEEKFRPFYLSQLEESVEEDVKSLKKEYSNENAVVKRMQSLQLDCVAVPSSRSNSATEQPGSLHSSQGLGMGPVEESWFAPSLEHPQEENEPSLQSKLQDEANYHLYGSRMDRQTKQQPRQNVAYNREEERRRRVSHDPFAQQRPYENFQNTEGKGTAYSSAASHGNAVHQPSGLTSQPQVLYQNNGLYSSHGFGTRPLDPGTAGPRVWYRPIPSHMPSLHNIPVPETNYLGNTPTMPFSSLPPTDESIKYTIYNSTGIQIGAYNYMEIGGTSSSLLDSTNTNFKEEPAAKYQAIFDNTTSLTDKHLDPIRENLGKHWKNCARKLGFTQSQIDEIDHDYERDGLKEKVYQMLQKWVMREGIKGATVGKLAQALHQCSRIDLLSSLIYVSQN
As to the kind of experiment: Binding affinity to wild-type human partial length RIPK1 (M1 to K305 residues) expressed in bacterial expression system after 1 hr by quantitative PCR based KINOMEscan assay. Summed up: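 KINOMEscan competition binding. Bound kinase eluted with 0.5 μM nonbiotinylated ligand for 30 min and quantified by qPCR. Duplicates averaged.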

Series [3] has as its system Mus musculus. As to the kind of experiment: Protection against TNFalpha/Z-VAD-fmk-induced C57BL/6J mouse model of systemic inflammatory response syndrome assessed as increase in mouse survial at 5 to 50 mg/kg, po administered via gavage 2 hrs prior to Z-VAD-fmk addition for 15 mins followed by TNFalpha stimulation for 1 hr and subsequent Z-VAD-fmk addition meaured up to 50 hrs post TNFalpha stimulation. The series is classed as functional, organism-based. The essentials:
as §1

The nature of series [4]: Cytotoxicity against human HT-29 cells measured after 12 hrs by CellTiter-Glo Luminescent assay. In kind it is cell-based.
Series [5] deals with Mus musculus. The series is described as follows: Protection against TNFalpha/Z-VAD-fmk-induced C57BL/6J mouse model of systemic inflammatory response syndrome at 100 mg/kg, po administered via gavage 2 hrs prior to Z-VAD-fmk addition for 15 mins followed by TNFalpha stimulation for 1 hr and subsequent Z-VAD-fmk addition meaured up to 50 hrs post TNFalpha stimulation relative to control. The series is classed as functional.

For series [6], the system named is Mus musculus. The series is described as follows: Protection against TNFalpha/Z-VAD-fmk-induced C57BL/6J mouse model of systemic inflammatory response syndrome at 25 mg/kg, po administered via gavage 2 hrs prior to Z-VAD-fmk addition for 15 mins followed by TNFalpha stimulation for 1 hr and subsequent Z-VAD-fmk addition meaured up to 50 hrs post TNFalpha stimulation relative to control. In kind it is functional. Summed up: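 Overnight-fasted C57BL/6 female mice, n=10 per group. Test compound was given by oral gavage 2 h before mTNF-α. z-VAD-fmk (180 µg) was injected ip, then 15 min later mTNF-α in endotoxin-free PBS was injected iv (400 µg/kg). A second z-VAD-fmk dose (70 µg) was given ip 1 h after TNF. Body temperature and survival were followed against vehicle. One-way ANOVA was used.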

What is called Kd is the equilibrium constant for the complex coming apart. Read a high Kd as lower affinity. A word on the CC50: it is the concentration at which the toxic effect on the cells reaches its halfway point. With `N#Cc1c(Oc2ccc(F)c(NC(=O)Cc3cccc(C(F)(F)F)c3)c2)ccc2nc(NC(=O)C3CC3)sc12`, the result in series [1] and in series [3] was Active. In series [2], this molecule registered a Kd of 480 nM. The same molecule yielded a CC50 at 12 h in series [4] greater than 50000 nM. Moreover, the Activity in series [5] worked out at 70%; in series [6], 20%.
